According to ChEMBL document CHEMBL4406852, “Combating fluconazole-resistant fungi with novel β-azole-phenylacetone derivatives” (Eur J Med Chem, 2019):
Converted amounts (≈) assume the structure as drawn.

What was measured:
Nakaseomyces glabratus = assay: Antifungal activity against Candida glabrata assessed as reduction in fungal growth incubated for 24 hrs by serial dilution method; format: functional
Summary of the method: (§1)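 MIC by CLSI broth microdilution in RPMI 1640 buffered to pH 7.0 with MOPS. Compounds dissolved in DMSO and serially diluted to final 0.03–16 or 0.125–64 µg/mL. Inoculum 1–5 × 10^3 CFU/mL. Incubation 35 °C, 24 h. Drug-free growth and fungus-free blank controls. MIC is the lowest concentration preventing visible growth.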

[1] = biological target: T1, Lanosterol 14-alpha demethylase (Candida albicans (strain SC5314 / ATCC MYA-2876) (Yeast), UniProt P10613); assay: Inhibition of Candida albicans CYP51 assessed as increase in eburicol level at 0.015 ug/ml incubated for 18 hrs by GC/MS analysis relative to control; parameters: scale not given: the % may be the effect or the level left
T1 sequence (P10613 whole entry): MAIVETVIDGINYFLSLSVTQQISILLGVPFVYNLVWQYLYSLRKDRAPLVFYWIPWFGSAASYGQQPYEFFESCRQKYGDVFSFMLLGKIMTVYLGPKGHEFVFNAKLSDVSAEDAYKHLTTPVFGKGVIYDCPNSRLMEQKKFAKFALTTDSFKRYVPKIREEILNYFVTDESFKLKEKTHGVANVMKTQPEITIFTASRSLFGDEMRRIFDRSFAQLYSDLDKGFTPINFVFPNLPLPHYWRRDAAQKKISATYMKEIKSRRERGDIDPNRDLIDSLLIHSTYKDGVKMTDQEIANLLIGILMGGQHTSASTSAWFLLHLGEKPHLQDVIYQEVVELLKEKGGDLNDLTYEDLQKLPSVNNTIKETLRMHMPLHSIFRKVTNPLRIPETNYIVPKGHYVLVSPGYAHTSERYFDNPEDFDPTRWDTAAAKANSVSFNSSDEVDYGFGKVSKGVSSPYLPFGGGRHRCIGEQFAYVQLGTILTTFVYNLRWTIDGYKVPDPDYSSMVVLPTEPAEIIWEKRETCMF
Summary of the method: (§2)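 C. albicans SC5314 was grown in RPMI 1640 with 0.015 µg/mL compound, or fluconazole 0.25 µg/mL, about 18 h at 30 °C with shaking at 200 rpm. Cells were pelleted and washed with PBS, then saponified 60 min at 80 °C in ethanol/pyrogallol/60% KOH. Nonsaponifiable sterols were extracted three times with heptane and analysed by GC-MS.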

Candida albicans [2] = assay: Antifungal activity against fluconazole-resistant Candida albicans 632 assessed as reduction in fungal growth incubated for 24 hrs by serial dilution method; format: functional; conditions: Candida albicans, 632, 24 h
Summary of the method: (§3)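 Fluconazole-resistant C. albicans clinical isolates (17# and CaR from AIDS patients; 632, 901, 904 from clinic) tested by CLSI broth dilution MIC in RPMI 1640 buffered to pH 7.0 with MOPS. Compounds dissolved in DMSO, serially diluted to final 0.03–16 or 0.125–64 μg/mL; inoculum 1–5 × 10^3 CFU/mL; 35 °C, 24 h. MIC = lowest concentration inhibiting visible growth; fluconazole and itraconazole as controls.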

Candida tropicalis = assay: Antifungal activity against Candida tropicalis GIM 2.183 assessed as reduction in fungal growth incubated for 24 hrs by serial dilution method; format: functional; conditions: GIM 2.183, 24 h; summary of the method: as §1
[3] = biological target: T1, Lanosterol 14-alpha demethylase; assay: Inhibition of Candida albicans CYP51 assessed as increase in 14alpha-methyl ergosta-8,24(28)-dien-3beta,6alpha-diol level at 0.015 ug/ml incubated for 18 hrs by GC/MS analysis relative to control; parameters: scale not given: the % may be the effect or the level left; summary of the method: as §2
[4] = Cytotoxicity against human A549 cells assessed as cell survival at 0.08 uM/l incubated for 24 hrs by MTT assay relative to control; format: cell-based; conditions: read-out: Activity
Summary of the method: (§4)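 A549 cells were seeded at 3000 per well in RPMI 1640 and held 16 h at 37 °C, 5% CO2. Medium was then replaced with medium holding DMSO-dissolved compound at final 0.08, 0.4, 2.0 or 10 µM/L and incubated 24 h. MTT was added for 4 h and absorbance read at 490 nm to give survival.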

[5] = Cytotoxicity against human A549 cells assessed as cell survival at 2 uM/l incubated for 24 hrs by MTT assay relative to control; format: cell-based; conditions: read-out: Activity; summary of the method: as §4
[6] = Cytotoxicity against human A549 cells assessed as cell survival at 10 uM/l incubated for 24 hrs by MTT assay relative to control; format: cell-based; conditions: read-out: Activity; summary of the method: as §4
Candida albicans [7] = assay: Antifungal activity against Candida albicans SC5314 assessed as reduction in fungal growth incubated for 24 hrs by serial dilution method; format: functional; conditions: SC5314, 24 h; summary of the method: as §1
Candida albicans [8] = assay: Antifungal activity against fluconazole-resistant Candida albicans 17 assessed as reduction in fungal growth incubated for 24 hrs by serial dilution method; format: functional; conditions: Candida albicans, 17, 24 h; summary of the method: as §3
[9] = Cytotoxicity against human A549 cells assessed as cell survival at 0.4 uM/l incubated for 24 hrs by MTT assay relative to control; format: cell-based; conditions: read-out: Activity; summary of the method: as §4
[10] = biological target: T1, Lanosterol 14-alpha demethylase; assay: Inhibition of Candida albicans CYP51 assessed as increase in lanosterol level at 0.015 ug/ml incubated for 18 hrs by GC/MS analysis relative to control; parameters: scale not given: the % may be the effect or the level left; summary of the method: as §2
[11] = biological target: T1, Lanosterol 14-alpha demethylase; assay: Inhibition of Candida albicans CYP51 assessed as ergosterol level at 0.015 ug/ml incubated for 18 hrs by GC/MS analysis (reference value: 100%); parameters: scale not given: the % may be the effect or the level left; summary of the method: as §2
Candida albicans [12] = assay: Antifungal activity against fluconazole-resistant Candida albicans 904 assessed as reduction in fungal growth incubated for 24 hrs by serial dilution method; format: functional; conditions: Candida albicans, 904, 24 h; summary of the method: as §3
Candida albicans [13] = assay: Antifungal activity against Candida albicans GIM 2.194 assessed as reduction in fungal growth incubated for 24 hrs by serial dilution method; format: functional; conditions: GIM 2.194, 24 h; summary of the method: as §1
[14] = biological target: T1, Lanosterol 14-alpha demethylase; assay: Inhibition of Candida albicans CYP51 assessed as increase in sterol level at 0.015 ug/ml incubated for 18 hrs by GC/MS analysis relative to control; parameters: scale not given: the % may be the effect or the level left; summary of the method: as §2
Candida albicans [15] = assay: Antifungal activity against fluconazole-resistant Candida albicans 901 assessed as reduction in fungal growth incubated for 24 hrs by serial dilution method; format: functional; conditions: Candida albicans, 901, 24 h; summary of the method: as §3
Candida parapsilosis = assay: Antifungal activity against Candida parapsilosis GIM 2.190 assessed as reduction in fungal growth incubated for 24 hrs by serial dilution method; format: functional; conditions: Lodderomyces parapsilosis, GIM 2.190, 24 h; summary of the method: as §1
Candida albicans [16] = assay: Antifungal activity against fluconazole-resistant Candida albicans CaR assessed as reduction in fungal growth incubated for 24 hrs by serial dilution method; format: functional; summary of the method: as §3
[17] = biological target: T1, Lanosterol 14-alpha demethylase; assay: Inhibition of Candida albicans CYP51 assessed as increase in sterol level at 0.25 ug/ml incubated for 18 hrs by GC/MS analysis relative to control; parameters: scale not given: the % may be the effect or the level left
Summary of the method: (§5)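 Candida albicans SC5314 grown in RPMI 1640 with agitation (200 rpm) for ~18 h at 30 °C, with 0.25 µg/mL fluconazole as a comparator alongside the test compound. Cells were pelleted (3000g, 10 min), PBS-washed thrice, and saponified 60 min at 80 °C in ethanol, ethanolic pyrogallol and 60% KOH. Nonsaponifiable sterols were extracted thrice with heptane and profiled by GC-MS.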

[18] = biological target: T1, Lanosterol 14-alpha demethylase; assay: Inhibition of Candida albicans CYP51 assessed as increase in 14alpha-methyl ergosta-8,24(28)-dien-3beta,6alpha-diol level at 0.25 ug/ml incubated for 18 hrs by GC/MS analysis relative to control; parameters: scale not given: the % may be the effect or the level left; summary of the method: as §5
[19] = biological target: T1, Lanosterol 14-alpha demethylase; assay: Inhibition of Candida albicans CYP51 assessed as ergosterol level at 0.25 ug/ml incubated for 18 hrs by GC/MS analysis (reference value: 100%); parameters: scale not given: the % may be the effect or the level left; summary of the method: as §5
[20] = biological target: T1, Lanosterol 14-alpha demethylase; assay: Inhibition of Candida albicans CYP51 assessed as increase in eburicol level at 0.25 ug/ml incubated for 18 hrs by GC/MS analysis relative to control; parameters: scale not given: the % may be the effect or the level left; summary of the method: as §5
[21] = biological target: T1, Lanosterol 14-alpha demethylase; assay: Inhibition of Candida albicans CYP51 assessed as increase in lanosterol level at 0.25 ug/ml incubated for 18 hrs by GC/MS analysis relative to control; parameters: scale not given: the % may be the effect or the level left; summary of the method: as §5

SMILES: Cc1ccc(C(=O)C(Cn2ccnc2)NC(=O)c2ccc(-c3ccccc3)c(F)c2)cc1 (stereo not given)
- MIC (Nakaseomyces glabratus): 0.125 µg/mL (≈ 0.292 µM)
- Activity [1]: 9.56%
- MIC (Candida albicans [2]): 16 µg/mL (≈ 37.4 µM)
- MIC (Candida tropicalis): 0.03 µg/mL (≈ 0.0702 µM)
- Activity [3]: 13.26%
- viability at 24 h, 0.08 µM [4]: 100%
- viability at 24 h, 2 µM [5]: 97%
- viability at 24 h, 10 µM [6]: 92.5%
- MIC (Candida albicans [7]): 0.03 µg/mL (≈ 0.0702 µM)
- MIC (Candida albicans [8]): 2 µg/mL (≈ 4.68 µM)
- viability at 24 h, 0.4 µM [9]: 100%
- Activity [10]: 23.17%
- Activity [11]: 41.99%
- MIC (Candida albicans [12]): 16 µg/mL (≈ 37.4 µM)
- MIC (Candida albicans [13]): 0.06 µg/mL (≈ 0.14 µM)
- Activity [14]: 3.04 to 5.85%
- MIC (Candida albicans [15]): 16 µg/mL (≈ 37.4 µM)
- MIC (Candida parapsilosis): 0.125 µg/mL (≈ 0.292 µM)
- MIC (Candida albicans [16]): 1 µg/mL (≈ 2.34 µM)

SMILES: O=C(NC(Cn1ccnc1)C(=O)c1cccc(Cl)c1)c1ccc(-c2ccccc2)cc1 (stereo not given)
- MIC (Nakaseomyces glabratus): 0.125 µg/mL (≈ 0.291 µM)
- MIC (Candida albicans [2]): 4 µg/mL (≈ 9.3 µM)
- MIC (Candida tropicalis): 0.03 µg/mL (≈ 0.0698 µM)
- viability at 24 h, 0.08 µM [4]: 100%
- viability at 24 h, 2 µM [5]: 97.2%
- viability at 24 h, 10 µM [6]: 96.3%
- MIC (Candida albicans [7]): 0.03 µg/mL (≈ 0.0698 µM)
- MIC (Candida albicans [8]): > 64 µg/mL
- viability at 24 h, 0.4 µM [9]: 97.4%
- MIC (Candida albicans [12]): 4 µg/mL (≈ 9.3 µM)
- MIC (Candida albicans [13]): 0.06 µg/mL (≈ 0.14 µM)
- MIC (Candida albicans [15]): 1 µg/mL (≈ 2.33 µM)
- MIC (Candida parapsilosis): 0.125 µg/mL (≈ 0.291 µM)
- MIC (Candida albicans [16]): > 64 µg/mL

SMILES: OC(Cn1cncn1)(Cn1cncn1)c1ccc(F)cc1F [FLUCONAZOLE]
- Activity [17]: 1.54 to 5.07%
- MIC (Nakaseomyces glabratus): 4 µg/mL (≈ 13.1 µM)
- MIC (Candida albicans [2]): > 64 µg/mL
- Activity [18]: 5.15%
- MIC (Candida tropicalis): 0.5 µg/mL (≈ 1.63 µM)
- viability at 24 h, 0.08 µM [4]: 100%
- viability at 24 h, 2 µM [5]: 95.7%
- viability at 24 h, 10 µM [6]: 95.3%
- Activity [19]: 63%
- MIC (Candida albicans [7]): 0.5 µg/mL (≈ 1.63 µM)
- MIC (Candida albicans [8]): > 64 µg/mL
- viability at 24 h, 0.4 µM [9]: 99.1%
- Activity [20]: 4.27%
- MIC (Candida albicans [12]): > 64 µg/mL
- MIC (Candida albicans [13]): 2 µg/mL (≈ 6.53 µM)
- MIC (Candida albicans [15]): > 64 µg/mL
- MIC (Candida parapsilosis): 2 µg/mL (≈ 6.53 µM)
- MIC (Candida albicans [16]): > 64 µg/mL
- Activity [21]: 16.74%

SMILES: O=C(NC(Cn1ccnc1)C(=O)c1ccc(F)cc1)c1ccc(-c2ccccc2)cc1F (stereo not given)
- MIC (Nakaseomyces glabratus): 0.125 µg/mL (≈ 0.29 µM)
- MIC (Candida albicans [2]): > 64 µg/mL
- MIC (Candida tropicalis): 0.125 µg/mL (≈ 0.29 µM)
- viability at 24 h, 0.08 µM [4]: 100%
- viability at 24 h, 2 µM [5]: 100%
- viability at 24 h, 10 µM [6]: 86.8%
- MIC (Candida albicans [7]): 0.06 µg/mL (≈ 0.139 µM)
- MIC (Candida albicans [8]): 2 µg/mL (≈ 4.64 µM)
- viability at 24 h, 0.4 µM [9]: 100%
- MIC (Candida albicans [12]): 8 µg/mL (≈ 18.5 µM)
- MIC (Candida albicans [13]): 0.25 µg/mL (≈ 0.579 µM)
- MIC (Candida albicans [15]): > 64 µg/mL
- MIC (Candida parapsilosis): 0.125 µg/mL (≈ 0.29 µM)
- MIC (Candida albicans [16]): 2 µg/mL (≈ 4.64 µM)

SMILES: O=C(NC(Cn1ccnc1)C(=O)c1ccccc1F)c1ccc(-c2ccccc2)cc1 (stereo not given)
- MIC (Nakaseomyces glabratus): 2 µg/mL (≈ 4.84 µM)
- MIC (Candida albicans [2]): 0.5 µg/mL (≈ 1.21 µM)
- MIC (Candida tropicalis): 1 µg/mL (≈ 2.42 µM)
- viability at 24 h, 0.08 µM [4]: 100%
- viability at 24 h, 2 µM [5]: 100%
- viability at 24 h, 10 µM [6]: 100%
- MIC (Candida albicans [7]): 0.125 µg/mL (≈ 0.302 µM)
- MIC (Candida albicans [8]): 8 µg/mL (≈ 19.3 µM)
- viability at 24 h, 0.4 µM [9]: 100%
- MIC (Candida albicans [12]): < 0.125 µg/mL
- MIC (Candida albicans [13]): 0.125 µg/mL (≈ 0.302 µM)
- MIC (Candida albicans [15]): 0.25 µg/mL (≈ 0.605 µM)
- MIC (Candida parapsilosis): 0.125 µg/mL (≈ 0.302 µM)
- MIC (Candida albicans [16]): 1 µg/mL (≈ 2.42 µM)
